In article PMC11740227 (FASEB journal : official publication of the Federation of …, 2023):

How the values were obtained:
Molt4E6 cells [1] = assay: Cell death by trypan blue exclusion in Molt4E6 cells; assay type: cell-based, human; details: for cell death: Molt4E6 cells, 24 h of treatment
Molt4E6 cells [2] = assay: Caspase activation by Western blot in Molt4E6 cells; assay type: cell-based, human; details: 6 h of treatment
[3] = assay type: in vitro ADME; details: mouse
[4] = test system: mouse Trp53KO thymic lymphoma cells; assay: Sphingolipid levels in cultured cells by LC MS/MS; assay type: cell-based; details: PF543 0.5 μM
Trp53KO thymic lymphoma [5] = assay: Thymic lymphoma growth in Trp53KO mice by ultrasound imaging; assay type: in vivo, mouse; details: 10 mg/kg BID IP for 10 days, compared to vehicle
[6] = test system: mouse Trp53KO thymic lymphoma cells; assay: Proliferation, viability and cell death of cultured thymic lymphoma cells; assay type: cell-based
Trp53KO thymic lymphoma [7] = assay: Cleaved caspase 3 immunohistochemistry of tumor tissue; assay type: in vivo, mouse; details: Trp53KO mice, day 10 after treatment initiation, compared to vehicle
Procedure, shortened: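 Male Trp53KO mice with ultrasound-detected thymic lymphoma (100–150 mm3) received vehicle or test compound, 10 mg/kg IP twice daily (suspension in 1% HPMC/PBS), and tumors were taken at day 10. Sections were stained overnight at 4°C with anti-cleaved caspase-3 (1:200), then biotinylated anti-rabbit, DAB/H2O2 and hematoxylin counterstain. Positive cells counted in ten 20× fields per sample, expressed per mm2; three mice per condition.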

WT mice [8] = details: mouse, in vivo, ip, 10 mg/kg
S1P levels in blood = assay: Blood sphingolipid analysis by LC MS/MS after PF543 administration; assay type: in vivo, mouse; details: 10 mg/kg of body weight, 2 h after IP injection, vs vehicle
[9] = test system: lymphocytes isolated from WT thymus; assay: Viability of WT lymphocytes; assay type: cell-based, mouse
WT mice [10] = assay: Tolerability of IP dosing in the PK study; assay type: in vivo; details: 100 mg/kg IP
[11] = Pharmacokinetics of PF543 in wildtype mice, IP dosing; assay type: in vivo, mouse; details: after IP administration in mice
Jurkat cells = assay: Cell death by trypan blue exclusion in Jurkat cells with Bak knockdown; assay type: cell-based, human; details: Jurkat sgRNA BakA and BakB vs control cells, 24 h of treatment

CCCC[C@@H](C)[C@@H](OC(=O)C[C@@H](CC(=O)O)C(=O)O)[C@H](C[C@@H](C)C[C@H](O)CCCC[C@@H](O)C[C@H](O)[C@H](C)N)OC(=O)C[C@@H](CC(=O)O)C(=O)O [FB1]
protection from Sph-induced cell death (Molt4E6 cells [1]; FB1 25 μM pre-treatment 1 h, then 3 μM D-erythro-Sph, 24 h): did not protect

CCCCCCCCCCCCC/C=C/[C@H](O)[C@H](N)CO [L-erythro-Sph]
cell death (Molt4E6 cells [1]): did not induce cell death | caspase activation (Molt4E6 cells [2]): did not induce cell death or caspase activation

Cc1cc(CS(=O)(=O)c2ccccc2)cc(OCc2ccc(CN3CCC[C@@H]3CO)cc2)c1 [PF543]
plasma protein binding [3]: 94 % bound | Sph levels in cells [4]: significantly increased | total Cer levels in cells [4]: significantly increased | tumor growth (tumor size by ultrasound) (Trp53KO thymic lymphoma [5]): significant inhibition | proliferation over time ([6]; PF543 0.5 μM, low-serum medium, counted every day for 4 days, CCK-8 at day 2): significantly decreased | cell death ([6]; Trp53KO thymic lymphoma cells treated with PF543): resulted in cell death | survival of cells in culture ([6]; mouse Trp53KO lymphoma cells): reduced survival | number of cleaved caspase 3 positive cells in tumor samples (Trp53KO thymic lymphoma [7]): significantly higher | liver function (liver enzymes in blood) (WT mice [8]): did not significantly impact | number of total white cells and lymphocytes in blood (WT mice [8]): no decrease | S1P levels in blood (S1P levels in blood): decreased | cell viability over time [9]: did not affect cell viability | tolerability of IP dosing (WT mice [10]): not tolerated | half-life (T1/2) [11]: ~ 4 h

CCCCCCCCCCCCC/C=C/[C@@H](O)[C@@H](N)CO [Sph, sphingosine]
cell death (Molt4E6 cells [1]): caused cell death | caspase activation (Molt4E6 cells [2]): activation of caspases | Sph-induced cell death after knockdown of Bak (Jurkat cells): significantly protected

ZVAD
inhibition of Sph-induced cell death (Molt4E6 cells [1]; ZVAD 40 μM pre-treatment 1 h, then 3 μM D-erythro-Sph, 24 h): significantly inhibited | protection from PF543-induced cell death ([6]; pan-caspase inhibitor with PF543, Trp53KO thymic lymphoma cells): partially protected
